One data set has as its system Mus musculus. The data set is described as follows: Hypothermia in mice after perorla administration. Type of data set: functional. The gist of the method:
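Groups of three CFW mice were dosed orally. Rectal temperature was taken 15 min, 2.5 h and 5 h after dosing. Mean changes from each group's mean initial temperature were summed as a "temperature index". ED_min is the minimum dose (mg/kg) giving an index at least 5 lower than the control group.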

Data set [1] in a line: Lethal dose in mice after perorla administration. Type of data set: toxicity, organism-based. The conditions noted are these: mouse, in vivo, po. The gist of the method:
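CFW albino mice (19–21 g), groups of three, given oral doses up to 800 mg/kg as solution or suspension. Mortality and gross behavioural changes observed over 48 h; LD50 approximated from the outcome.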

Data set [2] relates to Rattus norvegicus. The data set is described as follows: Compound was evaluated for its ability to block conditioned avoidance response (CAR) in rats; Dose administered perorally is 20 mg/kg; 26-30% block. As to conditions: route oral. Type of data set: functional.
Data set [3] concerns Rattus norvegicus. The data set is described as follows: compound was evaluated for its ability to produce catalepsy activity in rats; Dose administered perorally is 20 mg/kg. As to conditions: route oral. Type of data set: functional. The gist of the method: (§1)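 Groups of eight Lilly Wistar rats (180–190 g) were dosed orally and checked at 0.5, 1, 1.5, 2, 3, 4 and 5 h. Front paws were placed on a 1.5-cm rod 7 cm above the table, and posture was timed up to 20 min. Release within 10 s counted as noncataleptic. Each rat was scored 0–5 by hold time. Maximum scores per animal were summed, giving a group maximum of 40.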

The test system of data set [4] is Rattus norvegicus. Nature of the data set: Compound was evaluated for its ability to block conditioned avoidance response (CAR) in rats; Dose administered perorally is 50 mg/kg; 76-99% block. Type of data set: functional. As to conditions: route oral.
Data set [5] is filed under the species Rattus norvegicus. The data set is described as follows: compound was evaluated for its ability to produce catalepsy activity in rats. The data set is classed as functional. The gist of the method:
as §1

The subject of data set [6] is Rattus norvegicus. The data set is described as follows: Compound was evaluated for its ability to block conditioned avoidance response (CAR) in rats; Dose administered perorally is 1.25 mg/kg; 51-75% block. Type of data set: functional. As to conditions: route oral.

Usually LD50 stands for the dose expected to kill half of the subjects tested. Read a low LD50 as greater toxicity.

For the compound `CN1CCN(C2=Nc3cc(F)ccc3Nc3cscc32)CC1`, the EDmin in the data set with Mus musculus came to 6.25 mg/kg. The compound further had an LD50 in data set [1] of 100 mg/kg. In addition, the Activity in the data set on Rattus norvegicus [2] and with Rattus norvegicus [3] was 1 throughout.

Turning to `CN1CCN(C2=Nc3cc(Cl)c(Cl)cc3Nc3cscc32)CC1`, in the data set on Mus musculus, the EDmin is 25 mg/kg. The compound also registered an LD50 in data set [1] of 400 mg/kg. Also, the Activity amounted to 4 with Rattus norvegicus [4] and 1 in the data set filed under Rattus norvegicus [5].

In the data set on Mus musculus, `O=C(CCCN1CCC(O)(c2ccc(Cl)cc2)CC1)c1ccc(F)cc1` [HALOPERIDOL] gave an EDmin of 3 mg/kg. In addition, the LD50 in data set [1] is > 100 mg/kg. Besides, the Activity in the data set on Rattus norvegicus [6] and in the data set filed under Rattus norvegicus [5] was 3 throughout.

For the origin of these results see ChEMBL document CHEMBL1121490, “10-Piperazinyl-4H-theino[3,2-b][1,5]- and -[3,4-b][1,5]benzodiazepines as potential neuroleptics” (J Med Chem, 1980).
